Hits are enriched below; roughly 3% of the tested compounds scored in any of these assays.
SENP6 block – inhibitors of human SENP6 protease | Recombinant SENP6 catalytic domain, aminoluciferin luminescence | inhibition, % at 10 µM | AID 2599 | Q9GZR1 | actives 1.8% (n = 330,000);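 active means inhibition above about 50% at the single tested dose, limit read from the data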
SENP8 block-1 – inhibitors of human SENP8 protease. purified SENP8, Z-RLRGG-aminoluciferin cleavage, luminescence. inhibition, % at 10 µM. actives 1.2% (n = 330,000); in the data active means inhibition above about 50%
Apaf1 inhib – human Apaf-1 inhibition | O14727 | actives 0.71% (n = 330,000) | reconstituted apoptosome caspase-3 activity, DEVD-Rh110 fluorescence | inhibition, % at 20 µM; active means inhibition of at least 40% at 20 µM
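Material: reconstituted apoptosome with Apaf-1, cytochrome c, caspase-9, procaspase-3, dATP. Technique: Rh110 fluorescence intensity. Buffer or medium: pH 7.5 Hepes buffer with CHAPS, BSA, DTT. Times: 30 min plus 50 min, RT.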
UBC13 inh – human UBC13 polyubiquitination inhibition. P61088. actives 0.47% (n = 330,000). UBC13 polyubiquitin chain formation, TR-FRET. inhibition, % at 20 µM; in the data active means inhibition above about 45%, passing the limit was not always enough
SENP8 block-2 – blocks human SENP8 cleavage of Nedd8 substrate; recombinant SENP8, Nedd8 substrate fluorescence; inhibition, % at 20 µM; actives 0.64% (n = 360,000); in the data active means inhibition mostly above about 40%, no sharp cut-off; inactive means mostly below about 27%
SENP7 inh – SENP7 protease inhibition; Q9BQF6; recombinant SENP7, Z-RLRGG-aminoluciferin luminescence, 40 min; inhibition, % at 5 µM; actives 1.5% (n = 330,000); AID 434973;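 active means inhibition above about 50% at the single test dose, limit read from the data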
SENP8 conf – human SENP8 inhibition, confirmed; shares compounds with SENP7 inh; Recombinant SENP8, Z-RLRGG-aminoluciferin luminescence, 60 min; inhibition, % at 12.5 µM; actives 40% (n = 6,200); AID 488912;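 active means mean inhibition across replicates above about 50%, limit read from the data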
SENP6 conf – human SENP6 inhibition, confirmed; recombinant SENP6, Z-RLRGG-aminoluciferin luminescence; shares compounds with SENP7 inh; actives 58% (n = 6,200); inhibition, % at 12.5 µM
SENP7 conf – confirmation of human SENP7 protease inhibitors; inhibition, % at 12.5 µM; recombinant SENP7, Z-RLRGG-aminoluciferin luminescence, 40 min; actives 69% (n = 6,200); shares compounds with SENP7 inh
Casp3 select – caspase-3 inhibition (SENP selectivity assay); shares compounds with SENP7 inh; purified caspase-3, Z-DEVD-aminoluciferin luminescence, 60 min; inhibition, % at 12.5 µM; actives 60% (n = 6,200); AID 488918;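 active means mean inhibition above about 50%, limit read from the data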
SENP luc ctr – luminescence interference (SENP counter-screen). actives 39% (n = 6,200). AID 488919. Pre-incubated SENP8/Z-RLRGG-aminoluciferin, luciferase luminescence interference. shares compounds with SENP7 inh. inhibition, % at 12.5 µM;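 active means mean inhibition above about 50% when retested at one dose, limit read from the data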
Hits are given with their value; i = inactive; nt = no result shown.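 How the source made its calls, unless noted: active means mean inhibition above about 50% in the one-dose retest (limit read from the data); inactive means the rest.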

SMILES | SENP6 block | SENP8 block-1 | Apaf1 inhib | UBC13 inh | SENP8 block-2 | SENP7 inh | SENP8 conf | SENP6 conf | SENP7 conf | Casp3 select | SENP luc ctr
COc1ccc(C(=O)Nc2ccc3nc(C)sc3c2)cc1OC | i | i | i | i | i | 73 | 57 | 57 | 87 | 80 | 71
CC1Cc2ccccc2N1C(=O)/C=C/c1cccc(F)c1 (centres undefined) | i | 51 | i | i | i | 55 | i | 74 | 90 | 61 | 55
O=C(O)c1ccc(C(=O)C(=O)c2ccccc2)cc1 | 66.4 | i | i | i | i | i | i | i | 79.9 | 84.7 | 67.2
O=C(Nc1ccc(O)c2c(=O)cc(-c3cccc(Cl)c3)oc12)c1ccc(F)cc1 | i | i | i | i | i | i | nt | nt | nt | nt | nt
O=C(N/N=C/c1ccc(F)cc1)c1ccc(OCc2ccccc2)cc1 | i | i | i | i | i | i | nt | nt | nt | nt | nt
Cc1ccc(S(=O)(=O)N2CCN(CC(=O)NC(=O)NCc3ccco3)CC2)cc1C | i | i | i | i | i | i | nt | nt | nt | nt | nt
O=C1[C@H](Cc2ccccc2)NCC=CC[C@@H](c2ccc(Cl)cc2)N1Cc1ccccc1 | nt | nt | nt | nt | i | nt | nt | nt | nt | nt | nt
Cn1c(CSCc2ccccc2)nnc1SCC(=O)Nc1ccc(C(=O)O)cc1 | i | i | i | i | i | i | nt | nt | nt | nt | nt
CCCCN(C)CCNC(=O)c1cc2c(-c3ccccc3F)nn(C)c2s1 | i | i | i | i | i | i | nt | nt | nt | nt | nt
Cc1[nH]n(-c2cccc(Cl)c2)c(=O)c1C=NCC(C)C | i | i | i | i | i | i | nt | nt | nt | nt | nt
CCOC(=O)c1sc(=NC(=O)c2ccc(Cl)s2)n(C)c1C | i | i | i | i | i | 53 | i | i | i | i | i
Cc1c(C)c2ccc(OCC(=O)Nc3ccccn3)c(C)c2oc1=O | 98 | 92 | i | i | i | 100 | 59 | 88 | i | 93 | i
CSc1nsc(/C=C/Nc2ccc(C(=O)O)cc2)c1C#N | 58 | i | i | i | i | i | i | 68 | 89 | 57 | i
O=c1cc(-c2ccccc2)nc2cc(-c3ccc(F)cc3)[nH]n12 | 87.0 | 78.6 | i | i | i | i | i | i | i | i | i
CSc1ccccc1NC(=O)Nc1ccc(F)c(Cl)c1 | 77 | 68 | i | i | i | 87 | i | 76 | 96 | 68 | 72
COc1ccc(Nc2ncccc2C(=O)O)cc1 | 57.2 | i | i | i | i | i | i | i | 75.8 | 81.1 | 62.7
CSc1nc2ccc(NC(=O)c3ccc(=O)n(C)n3)cc2s1 | 92 | 71 | i | i | i | 84 | i | i | 61 | 55 | i
Cc1ccccc1CNC(=O)C1CCC(=O)N(C2CCCCCC2)C1 (centres undefined) | i | i | i | i | i | i | nt | nt | nt | nt | nt
O=C(O)/C(=C\c1ccc(-c2ccccc2[N+](=O)[O-])o1)c1ccccc1 | 58 | i | i | i | i | i | 60 | 66 | 74 | 59 | 54
COc1ccc(-c2cc3ccc(O)cc3oc2=O)cc1OC | 99 | 95 | i | i | i | 100 | 99 | 100 | 103 | 99 | 96
O=Cc1sc([O-])nc1-[n+]1ccc2ccccc2c1 | i | i | i | i | nt | i | nt | nt | nt | nt | nt
CN(C)c1ccc(NC(=O)Cc2ccccc2)c2ccccc12 | i | i | i | i | i | i | nt | nt | nt | nt | nt
O=C1C(=O)N(C/C=C/c2ccccc2)c2ccccc21 | i | i | i | i | i | i | nt | nt | nt | nt | nt

Screening data: PubChem BioAssay, Sanford-Burnham Center for Chemical Genomics
